# NPY-Y2 antag – antagonists of human neuropeptide Y receptor Y2; P49146; NPY-Y2 expressing cells, antagonist mode; inhibition, % at 2.7 µM; 140,000 compounds, 0.99% hits; in the data active = inhibition above about 17%;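 note: 0% = vehicle with agonist challenge and 100% = reference antagonist with challenge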
# Target sequence (P49146 whole entry, looked up): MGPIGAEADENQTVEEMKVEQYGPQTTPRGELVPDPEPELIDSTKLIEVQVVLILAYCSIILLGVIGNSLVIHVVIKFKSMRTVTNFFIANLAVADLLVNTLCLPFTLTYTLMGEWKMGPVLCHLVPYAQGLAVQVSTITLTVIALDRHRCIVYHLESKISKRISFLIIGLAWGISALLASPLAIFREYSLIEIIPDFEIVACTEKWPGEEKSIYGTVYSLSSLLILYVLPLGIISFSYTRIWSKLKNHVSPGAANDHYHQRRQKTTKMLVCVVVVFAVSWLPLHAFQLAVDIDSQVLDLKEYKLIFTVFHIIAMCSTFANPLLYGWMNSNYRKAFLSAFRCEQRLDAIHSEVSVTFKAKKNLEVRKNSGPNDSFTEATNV
# NPY-Y2 PAM-ag – potentiators or agonists of human neuropeptide Y receptor Y2 | P49146 | cells expressing NPY-Y2, potentiator/agonist read-out | activation, % at 3.6 µM | 220,000 compounds, 0.45% hits; in the data active = activation above about 27%;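 note: cells stimulated with NPY near EC25 plus isoproterenol at EC100; 0% = vehicle plus submaximal agonist and 100% = vehicle plus saturating agonist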
# NPY-Y1 antag – NPY-Y1 (human) receptor antagonism; P25929; HEK293-CNG Y1 cells, membrane potential fluorescence; NPY at EC95, then isoproterenol; inhibition, % at 3.6 µM; 200,000 compounds, 1% hits;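 active = inhibition above the campaign mean inhibition of all tested compounds plus 3 SD, cut at about 20% in these data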;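 note: 0% = DMSO wells given NPY plus isoproterenol and 100% = isoproterenol alone without NPY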
# Target sequence (P25929 whole entry, looked up): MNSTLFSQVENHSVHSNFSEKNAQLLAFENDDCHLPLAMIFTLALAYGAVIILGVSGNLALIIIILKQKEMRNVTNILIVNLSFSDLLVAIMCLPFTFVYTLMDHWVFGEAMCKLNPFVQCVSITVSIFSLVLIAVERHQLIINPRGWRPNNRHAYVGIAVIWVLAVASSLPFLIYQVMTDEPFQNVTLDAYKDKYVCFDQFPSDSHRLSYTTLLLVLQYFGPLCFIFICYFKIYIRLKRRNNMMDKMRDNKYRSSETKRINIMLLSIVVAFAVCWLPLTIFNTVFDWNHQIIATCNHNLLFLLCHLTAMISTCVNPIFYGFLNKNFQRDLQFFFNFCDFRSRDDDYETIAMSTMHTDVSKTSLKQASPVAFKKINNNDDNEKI
#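 Material: Y1- and CNG-channel-expressing HEK293 cells / Probe or stimulus: NPY 25 nM then isoproterenol 1 µM plus Ro 20-1724 25 µM / Doses: 3.6 µM single dose, DMSO 0.4% / Schedule: compound incubation 1 h at room temperature, readout 45 min post-stimulation / Signal: membrane potential fluorescence / Benchmarks: isoproterenol-only wells as full block versus NPY-plus-isoproterenol wells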
# NPY-Y1 PAM-ag – potentiators or agonists of human neuropeptide Y receptor Y1; NPY-Y1 expressing cells, potentiator/agonist activation; activation, % at 3.6 µM; 220,000 compounds, 0.37% hits; in the data active = activation above about 33%, passing the limit was not always enough;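 note: cells stimulated with NPY at EC10 then isoproterenol at EC100; 0% = low agonist plus stimulus and 100% = saturating agonist plus stimulus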
# NPY-Y1 confirm – confirmation of human NPY-Y1 receptor potentiators or agonists | cell-based NPY-Y1 potentiator/agonist assay | AID 1546 | activation, % at 3.6 µM | shares compounds with NPY-Y1 PAM-ag | 280 compounds, 20% hits; in the data active = activation above about 45%;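 note: cells challenged with NPY at its EC10 plus isoproterenol stimulus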
# NPY-Y2 counter – NPY-Y2 potentiation or agonism as NPY-Y1 counter-screen | shares compounds with NPY-Y1 PAM-ag | HEK293-CNG cells, membrane-potential fluorescence (FLIPR), 1536-well | activation, % at 3.6 µM | 280 compounds, 20% hits; in the data active = activation above about 33%
# NPY-Y1 agonist – counter-screen for NPY-Y1 potentiators: agonists of human NPY-Y1; shares compounds with NPY-Y1 PAM-ag; HEK293 Y1-CNGC, membrane potential fluorescence, agonist mode; activation, % at 3.6 µM; 280 compounds, 50% hits;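 active = percent activation above the mean of DMSO-only control wells plus 3 SD of those wells, cut at about 18% in these data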;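 note: cells challenged with isoproterenol plus Ro 20-1724 with no NPY in test wells; Y1 agonism lowers isoproterenol-driven cAMP and reduces probe fluorescence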
# NPY-Y2 agonist – human NPY-Y2 agonism as NPY-Y1 counter-screen. shares compounds with NPY-Y1 PAM-ag. HEK293 Y2-CNGC, membrane potential fluorescence, agonist mode. activation, % at 3.6 µM. 280 compounds, 67% hits;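 active = activation above the solvent-only control wells' mean plus 3 SD, cut at about 11% in these data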;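 note: 0% = DMSO with isoproterenol and 100% = 40 nM NPY maximal response; agonism lowers cAMP so well fluorescence drops in active wells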
# CNGC counter – CNG channel inhibition, counter-screen for NPY-Y1 potentiators; 280 compounds, 42% hits; AID 1704; HEK293-CNG parental, isoproterenol cAMP, membrane potential fluorescence; inhibition, % at 3.6 µM; shares compounds with NPY-Y1 PAM-ag;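 active = inhibition above the mean of stimulated solvent-only control wells plus 3 SD, cut at about 22% in these data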;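 note: 0% = isoproterenol-stimulated DMSO wells and 100% = unstimulated DMSO wells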
# * = called active by the depositor; x = not tested or not shown. Hits are enriched below; roughly 1.8% of the tested compounds scored in any of these assays.
SMILES,NPY-Y2 antag,NPY-Y2 PAM-ag,NPY-Y1 antag,NPY-Y1 PAM-ag,NPY-Y1 confirm,NPY-Y2 counter,NPY-Y1 agonist,NPY-Y2 agonist,CNGC counter
Cc1cc(NC(=O)CN2C(=O)NC3(CCCCC3C)C2=O)no1 (stereo not given),1.3,5.5,10.1,2.0,x,x,x,x,x
O=C(c1nn(Cc2ccccc2)c(=O)c2ccccc12)N1CCc2ccccc2C1,10.8,-12.8,9.0,-14.2,x,x,x,x,x
Cc1cc(C)c(NS(=O)(=O)c2ccc3c(c2)NC(=O)CC(=O)N3)c(C)c1,1.1,11.0,-4.6,6.8,x,x,x,x,x
Cc1cc(C)c(/C([O-])=C(/C(=S)Nc2ccc(SC(F)F)cc2)[n+]2ccccc2)cc1C,x,26.8,0.7,40.2*,69.2*,46.6*,51.8*,52.1*,55.5*
N#C/C(=C(/O)c1cc2ccccc2o1)c1nc2ccccc2s1,x,9.6,x,49.1*,-2.2,5.9,2.3,10.5*,13.8
CCc1ccc(NC(=O)C(C)OC(=O)c2ccc(NS(=O)(=O)c3ccc(C)c([N+](=O)[O-])c3)cc2)cc1 (stereo not given),-3.2,18.9,-12.3,42.2*,23.8,10.4,16.3,12.4*,23.4*
CCN1CCCC1CNC(=O)c1ccc(Sc2ccccc2Cl)c([N+](=O)[O-])c1 (stereo not given),x,23.2,5.7,36.1*,32.0,23.5,22.6*,30.3*,34.3*
CC1=C(C(=O)OCC2CCCO2)C(c2ccc(F)cc2)NC(=O)N1 (stereo not given),x,-11.7,-4.2,9.6,x,x,x,x,x
O=C(CCN1CCN(c2ccccc2)CC1)NNC(=S)Nc1ccccc1Cl,x,-0.9,-1.0,-14.9,x,x,x,x,x
O=C(COc1ccc(S(=O)(=O)NC2CCCCC2)cc1Cl)N1CCN(c2ccccc2)CC1,-4.2,15.0,-5.5,41.3*,8.4,7.7,-0.6,8.7,12.7
Cc1ccc(NC(=O)COC(=O)c2ccc([N+](=O)[O-])o2)cc1S(=O)(=O)N1CCCCC1,x,5.4,8.7,40.7*,-6.5,-2.3,-13.8,-4.1,5.1
CC(C)c1ccc2[nH]c(O)c(N=NC(=O)c3cccc(S(=O)(=O)Nc4cccc(Cl)c4)c3)c2c1,x,-7.6,x,50.1*,28.7,23.4,23.6*,28.1*,20.1
CCOC(=O)C1CCN(c2ncnc3c2[nH]c2cccc(OC)c23)CC1,-0.1,-2.0,-2.0,-20.3,x,x,x,x,x
CCCNC(=O)CC1C(=O)N(Cc2ccccc2)C(C)c2nc3ccccc3n21 (stereo not given),2.4,0.7,1.5,-38.9,x,x,x,x,x
O=C(CC1NCCN(Cc2ccccc2)C1=O)Nc1ccccc1 (stereo not given),x,-8.0,x,10.2,x,x,x,x,x
Cc1ccc(NC(=O)C(Nc2cccc(C)c2)c2ccccc2)cc1 (stereo not given),3.9,-0.9,10.8,-13.3,x,x,x,x,x
O=c1nc(SCc2cccc(C(F)(F)F)c2)nc2ccccn12,x,10.1,8.7,4.9,x,x,x,x,x
COc1ccc(Cl)cc1NC(=O)c1ccco1,3.2,-18.7,1.4,-5.6,x,x,x,x,x
CCCCCCc1nc2ccccc2c(=O)n1NC(=O)c1c(O)c2cccc3c2n(c1=O)CCC3,2.5,-7.6,1.6,-29.4,x,x,x,x,x
Cc1cc(C(=O)C[N+]2(C)CCOCC2)c(C)n1-c1ccc(Br)cc1,x,-4.1,-3.6,5.8,x,x,x,x,x
CCn1cc(C(=O)N2CCc3ccccc32)c(=O)c2cc(S(=O)(=O)N(C)C3CCCCC3)ccc21,2.0,9.5,-9.0,51.4*,-0.6,8.6,2.7,4.0,1.4
O=C(NCCCN1CCN(c2ccccc2F)CC1)C1CCN(S(=O)(=O)N2CCOCC2)CC1,1.8,3.9,-1.2,5.0,x,x,x,x,x
COc1cc2c3c(c1)c(N=NC(N)=S)c(O)n3C(C)(C)C=C2C,x,23.6,x,54.7*,74.1*,61.0*,46.9*,60.5*,53.8*
CCn1ccnc1CN1CCc2c([nH]c3ccccc23)C1C(C)(C)C (stereo not given),x,14.6,-5.0,34.2*,16.2,11.0,7.5,21.9*,11.5
Cc1c(/C=N/NC(=O)c2cccs2)c2ccccc2n1Cc1ccccc1Cl,x,4.9,x,14.8,x,x,x,x,x
SMILES,NPY-Y2 antag,NPY-Y2 PAM-ag,NPY-Y1 antag,NPY-Y1 PAM-ag,NPY-Y1 confirm,NPY-Y2 counter,NPY-Y1 agonist,NPY-Y2 agonist,CNGC counter
CC1CCc2nc3ccccc3c(C(=O)OCC(=O)NC3CCS(=O)(=O)C3)c2C1 (stereo not given),x,-2.2,3.5,0.0,x,x,x,x,x
CCOc1ccc(Nc2nc(Nc3ccc(O)cc3)nc(C)c2[N+](=O)[O-])cc1,x,24.7,-9.2,40.2*,26.7,22.5,5.3,15.5*,20.2
O=C(Nc1ccc(C(O)(C(F)(F)F)C(F)(F)F)cc1)c1ccc(Cl)c([N+](=O)[O-])c1,-5.7,25.7,-14.2,46.1*,50.4*,49.6*,41.4*,39.9*,51.4*
CC1CCC(C(C)C)C(OCC(O)CN2CCN(Cc3ccccc3)CC2)C1 (stereo not given),10.0,-14.2,14.0,-16.8,x,x,x,x,x
[O-]/C(=C(\C(=S)Nc1ccc(SC(F)F)cc1)[n+]1ccccc1)c1cc(Cl)ccc1Cl,x,26.4,-11.7,47.0*,61.5*,34.9*,38.5*,25.0*,48.8*
Cc1ccc(-c2[nH]c3ccccc3c2SCCNC(=O)c2ccc(S(=O)(=O)N3CCOCC3)cc2)cc1,0.8,21.7,-5.4,47.6*,21.6,12.4,11.8,11.0*,10.4
CC(OC(=O)c1ccc(NS(=O)(=O)c2ccc3[nH]c(=O)[nH]c3c2)cc1)C(=O)Nc1ccc(Cl)cc1 (stereo not given),x,-23.4,2.6,67.2*,-1.9,-2.9,-4.2,1.7,-3.0
Cc1ccc(OC(=O)c2sc(Cl)nc2C)cc1C,4.3,1.4,-0.2,-3.3,x,x,x,x,x
COc1ccc(OC)c2sc(NC(=O)c3ccc(S(=O)(=O)N(C)C)cc3)nc12,-3.9,-3.0,-2.6,34.2*,19.5,4.9,11.9,17.9*,16.8
CCOc1ccccc1N1C(=O)CC(Sc2n[nH]c(-c3ccccc3)n2)C1=O (stereo not given),x,-8.8,-1.3,5.3,x,x,x,x,x
CCN(CC)c1ccc(/C=C(/C#N)c2nc3ccc(C)cc3[nH]2)c(OC(C)C)c1,-4.9,32.2,-3.0,44.4*,51.9*,37.6*,27.7*,44.9*,30.1*

# Compound activity deposited in PubChem by The Scripps Research Institute Molecular Screening Center.
